# Measurements from ChEMBL document CHEMBL2146382, “Cytotoxic and antineoplastic activity of timosaponin A-III for human colon cancer cells” (J Nat Prod, 2011).
# pIC50: −log10 of the molar value. Calls of active or inactive are those of the source. No cut-off for these calls is given here.
# Key:
# HCT-15 [1] = assay: Cell cycle arrest in human HCT15 cells assessed as accumulation at sub-G1 phase at 20 uM after 24 hrs using propidium-iodide staining by flow-cytometry (reference value: 6.5 %); type: functional
# HCT-15 [2] = assay: Cell cycle arrest in human HCT15 cells assessed as accumulation at G0/G1 phase at 20 uM after 24 hrs using propidium-iodide staining by flow-cytometry (reference value: 37.0 %); type: functional
# HCT-15 [3] = assay: Cell cycle arrest in human HCT15 cells assessed as accumulation at S phase at 20 uM after 24 hrs using propidium-iodide staining by flow-cytometry (reference value: 34.1 %); type: functional
# HCT-15 [4] = assay: Cell cycle arrest in human HCT15 cells assessed as accumulation at G2/M phase at 20 uM after 24 hrs using propidium-iodide staining by flow-cytometry (reference value: 22.4 %); type: functional
# Mus musculus = assay: Toxicity in human HCT15 cells xenografted nude BALB/c mouse assessed as body weight changes at 2 to 5 mg/kg, ip administered 3 times a week for 4 weeks measured after 9 to 30 days; type: organism-based, HCT-15; parameters: route intraperitoneal; conditions: in vivo
# Summary of the method: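 HCT-15 cells (2 × 10^6) were injected subcutaneously into the flank of BALB/c-nu (nu/nu) mice. Dosing began once tumours reached ca. 80 mm3, with mice randomised to groups of five. Compound (2 or 5 mg/kg) in ethanol-cremophor-H2O (0.5:0.5:99) was given ip three times weekly for four weeks. Controls received equal-volume vehicle. Body weight was monitored over the testing period, with tumour measurements over 30 days.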
# HCT-15 [5] = assay: Cell cycle arrest at G0/G1 phase in human HCT15 cells assessed as decrease in c-Myc expression at 5 to 20 uM after 24 hrs by Western blot analysis; type: functional, cell-based
# Summary of the method: (§1)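 HCT-15 cells in RPMI/10% FBS exposed to test compound at various concentrations; lysates quantified by BCA, 30–50 μg protein run on 10% SDS-PAGE, transferred to PVDF, blocked 1 h in 5% milk/PBST, primary antibodies overnight at 4 °C, HRP anti-mouse IgG 1:1500 for 3 h at room temperature, ECL detection.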
# HCT-15 [6] = assay: Cell cycle arrest at G0/G1 phase in human HCT15 cells assessed as suppression of Rb ser807/811 phosphorylation at 5 to 20 uM after 12 to 24 hrs by Western blot analysis; type: functional, cell-based; summary of the method: as §1
# HCT-15 [7] = assay: Cell cycle arrest at G2/M phase in human HCT15 cells assessed as cyclin A down regulation at 5 to 20 uM after 12 to 24 hrs by Western blot analysis; type: functional, cell-based; summary of the method: as §1
# HCT-15 [8] = assay: Cell cycle arrest at G2/M phase in human HCT15 cells assessed as cyclin B1 down regulation at 5 to 20 uM after 12 to 24 hrs by Western blot analysis; type: functional, cell-based; summary of the method: as §1
# HCT-15 [9] = assay: Cell cycle arrest at […] phase in human HCT15 cells assessed as CDK4 down regulation at 5 to 20 uM after 12 to 24 hrs by Western blot analysis; type: functional, cell-based; summary of the method: as §1
# HCT-15 [10] = assay: Induction of apoptosis in human HCT15 cells assessed as increase in caspase-8 expression after 12 to 24 hrs by Western blot analysis; type: functional, cell-based; summary of the method: as §1
# HCT-15 [11] = assay: Induction of apoptosis in human HCT15 cells assessed as increase in caspase-9 expression after 12 to 24 hrs by Western blot analysis; type: functional, cell-based
# Summary of the method: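 HCT-15 cells (RPMI, 10% heat-inactivated FBS, antibiotics-antimycotics, 37 C, 5% CO2) exposed to compound. Cells lysed, protein measured by BCA, 30-50 μg per lane resolved on 10% SDS-PAGE and electroblotted to PVDF. Membranes blocked 1 h in 5% nonfat milk/PBST, probed with primary antibodies overnight at 4 C, then HRP anti-mouse IgG 1:1500 for 3 h at room temperature. Detection by ECL; β-actin antibody available.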
# HCT-15 [12] = assay: Induction of apoptosis in human HCT15 cells assessed as increase in caspase-3 expression at 5 to 20 uM by Western blot analysis; type: functional, cell-based; summary of the method: as §1
# HCT-15 [13] = assay: Induction of apoptosis in human HCT15 cells assessed as PARP cleavage at 20 uM after 12 to 24 hrs by Western blot analysis; type: functional, cell-based; summary of the method: as §1
# SW-620 = assay: Growth inhibition of human SW620 cells; type: functional, cell-based
# Summary of the method: (§2)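 SRB assay: cells at 5 × 10^4 cells/mL were exposed to a concentration series for 3 days, fixed with 10% TCA and stained with sulforhodamine B. Survival was expressed as % of solvent-treated control and IC50 taken by nonlinear regression of % survival versus concentration. Media held 10% heat-inactivated FBS plus antibiotics: RPMI (HCT-15, HCT 116, HT-29), RPMI with 25 mM HEPES (SW480, SW620), DMEM (MRC-5, Hs68). Cultures were kept at 37 C, 5% CO2.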
# Hs68 = assay: Growth inhibition of human HS68 cells; type: cell-based; summary of the method: as §2
# HT-29 = assay: Growth inhibition of human HT-29 cells; type: functional, cell-based; summary of the method: as §2
# HCT-15 [14] = assay: Cytotoxicity against human HCT15 cells assessed as morphological changes with distinct rounded shapes and detachment after 12 to 24 hrs by phase-contrast microscopy; type: functional, cell-based
# Summary of the method: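 HCT-15 cells treated with 0–20 μM for 12 and 24 h, vehicle-treated controls; morphology examined and photographed under phase-contrast microscope.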
# HCT-15 [15] = assay: Cell cycle arrest in human HCT15 cells assessed as accumulation at sub-G1 phase at 5 uM after 12 hrs using propidium-iodide staining by flow-cytometry (reference value: 5.2 %); type: functional
# HCT-15 [16] = assay: Cell cycle arrest in human HCT15 cells assessed as accumulation at S phase at 5 uM after 12 hrs using propidium-iodide staining by flow-cytometry (reference value: 34.7 %); type: functional
# HCT-15 [17] = assay: Cell cycle arrest in human HCT15 cells assessed as accumulation at sub-G1 phase at 10 uM after 12 hrs using propidium-iodide staining by flow-cytometry (reference value: 5.2 %); type: functional
# HCT-15 [18] = assay: Cell cycle arrest in human HCT15 cells assessed as accumulation at G2/M phase at 10 uM after 12 hrs using propidium-iodide staining by flow-cytometry (reference value: 15.7 %); type: functional
# HCT-15 [19] = assay: Cell cycle arrest in human HCT15 cells assessed as accumulation at sub-G1 phase at 20 uM after 12 hrs using propidium-iodide staining by flow-cytometry (reference value: 5.2 %); type: functional
# HCT-15 [20] = assay: Cell cycle arrest in human HCT15 cells assessed as accumulation at G0/G1 phase at 20 uM after 12 hrs using propidium-iodide staining by flow-cytometry (reference value: 44.4 %); type: functional
# HCT-15 [21] = assay: Cell cycle arrest in human HCT15 cells assessed as accumulation at G2/M phase at 20 uM after 12 hrs using propidium-iodide staining by flow-cytometry (reference value: 15.7 %); type: functional
# HCT-15 [22] = assay: Cell cycle arrest in human HCT15 cells assessed as accumulation at G0/G1 phase at 5 uM after 24 hrs using propidium-iodide staining by flow-cytometry (reference value: 37.0 %); type: functional
# HCT-15 [23] = assay: Cell cycle arrest in human HCT15 cells assessed as accumulation at S phase at 5 uM after 24 hrs using propidium-iodide staining by flow-cytometry (reference value: 34.1 %); type: functional
# HCT-15 [24] = assay: Cell cycle arrest in human HCT15 cells assessed as accumulation at G2/M phase at 10 uM after 24 hrs using propidium-iodide staining by flow-cytometry (reference value: 22.4 %); type: functional
# HCT-15 [25] = assay: Growth inhibition of human HCT15 cells; type: functional, cell-based; summary of the method: as §2
# HCT-15 [26] = assay: Cytotoxicity against human HCT15 cells after 3 days; type: functional, cell-based; conditions: HCT-15, 72 h; summary of the method: as §2
structure (smiles),measurement,setting,value
C[C@H]1CC[C@@]2(OC1)O[C@H]1C[C@H]3[C@@H]4CC[C@@H]5C[C@@H](O[C@@H]6O[C@H](CO)[C@H](O)[C@H](O)[C@H]6O[C@@H]6O[C@H](CO)[C@@H](O)[C@H](O)[C@H]6O)CC[C@]5(C)[C@H]4CC[C@]3(C)[C@H]1[C@@H]2C [TIMOSAPONIN AIII],Activity,HCT-15 [1],39.7%
same,Activity,HCT-15 [2],43.4%
same,Activity,HCT-15 [3],17%
same,Activity,HCT-15 [4],0%
same,Activity,Mus musculus,Non-toxic
same,Activity,HCT-15 [5],Active
same,Activity,HCT-15 [6],Active
same,Activity,HCT-15 [7],Active
same,Activity,HCT-15 [8],Active
same,Activity,HCT-15 [9],Active
same,Activity,HCT-15 [10],Active
same,Activity,HCT-15 [11],Active
same,Activity,HCT-15 [12],Active
same,Activity,HCT-15 [13],Active
same,pIC50,SW-620,4.95
same,pIC50,Hs68,< 4.30
same,pIC50,HT-29,4.99
same,Activity,HCT-15 [14],Dose-dependent effect
same,Activity,HCT-15 [15],4.8%
same,Activity,HCT-15 [16],22.5%
same,Activity,HCT-15 [17],14.2%
same,Activity,HCT-15 [18],24.2%
same,Activity,HCT-15 [19],41.8%
same,Activity,HCT-15 [20],12.2%
same,Activity,HCT-15 [21],41.8%
same,Activity,HCT-15 [22],36.4%
same,Activity,HCT-15 [23],37%
same,Activity,HCT-15 [24],30.4%
same,pIC50,HCT-15 [25],5.21
same,pIC50,HCT-15 [26],5.21
